A selection: hits, their analogues and other compounds. The true share with any hit is near 4.7%.
NR3A LBD binder – modulates the human NR3A ligand-binding domain | NR3A LBD differential scanning fluorimetry, Tm shift; 0% = protein alone, 100% = glycine-bound protein | Tm shift relative to glycine control, % at 25 µM | actives 2.5% (n = 340,000);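 active = melting temperature shift of at least 10% of the positive control shift, at one fixed dose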
MT1-MMP act inh – inhibitors of human MT1-MMP activation. AID 651647. actives 0.061% (n = 360,000). GFP/RFP ratio change, % at 20 µM. P50281. HT1080 RFP-PRO-GFP cells, GFP/RFP ratio fluorescence, overnight; percent of plate control window, DMSO zero;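 active = GFP/RFP ratio change of at least 30% with cell ATP level not reduced by more than half and red fluorescence within 50% of control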
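Test system: HT1080 cells expressing an RFP-PRO-GFP fluorescent reporter construct / Compound dosing: single-point 20 µM compound, 1% DMSO / Schedule: cells overnight before dosing, compound overnight, 37 °C, 5% CO2 / Evaluation: GFP/RFP fluorescence ratio / Control set: DMSO and RFP-L50D-GFP cell wells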
MPTP block – permeability transition pore inhibition; isolated mouse mitochondria, Ca2+ swelling absorbance, 30 min; inhibition, % at 10 µM; AID 602449; actives 1.4% (n = 360,000);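 active = inhibition of 50% or more, scaled per plate between neutral and stimulator controls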;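 also: 0% = DMSO wells given calcium and 100% = 1 mM EGTA wells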
ADAM17 inh – inhibits human ADAM17 | AID 720648 | inhibition, % at 6.95 µM | P78536 | recombinant ADAM17, EDANS/DABCYL FRET peptide cleavage | actives 0.83% (n = 370,000);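 active = inhibition above the mean of compounds lying between control limits plus 3 SD, set per campaign, cut at about 8.5% in these data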;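 also: 0% = DMSO-only wells as the low control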
Target sequence (P78536 215-824 limits assumed): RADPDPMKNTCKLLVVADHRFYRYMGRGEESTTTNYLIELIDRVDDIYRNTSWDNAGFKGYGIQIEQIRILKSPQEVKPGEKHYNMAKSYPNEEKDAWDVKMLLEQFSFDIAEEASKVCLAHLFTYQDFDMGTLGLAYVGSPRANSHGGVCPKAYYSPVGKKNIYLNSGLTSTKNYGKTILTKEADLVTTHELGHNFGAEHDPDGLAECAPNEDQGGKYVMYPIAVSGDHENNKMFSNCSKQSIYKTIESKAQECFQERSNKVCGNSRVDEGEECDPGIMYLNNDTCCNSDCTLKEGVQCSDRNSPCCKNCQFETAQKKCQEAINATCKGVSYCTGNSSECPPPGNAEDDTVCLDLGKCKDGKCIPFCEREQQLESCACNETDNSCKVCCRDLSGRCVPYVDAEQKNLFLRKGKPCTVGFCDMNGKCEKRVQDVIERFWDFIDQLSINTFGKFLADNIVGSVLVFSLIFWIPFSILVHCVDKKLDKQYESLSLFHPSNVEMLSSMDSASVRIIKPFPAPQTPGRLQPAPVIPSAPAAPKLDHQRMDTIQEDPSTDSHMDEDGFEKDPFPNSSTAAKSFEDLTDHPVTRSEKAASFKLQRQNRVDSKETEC
ADAM10 inh – inhibits human ADAM10 | inhibition, % at 7 µM | O14672 | recombinant ADAM10, EDANS/DABCYL FRET peptide cleavage, 3 h | actives 0.62% (n = 370,000);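 active = inhibition above a per-campaign cutoff equal to the mean of compounds falling between control-based bounds plus 3 SD, cut at about 20% in these data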;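 also: 0% = DMSO wells while the 100% control is not disclosed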
SKN-1 inh – blocks SKN-1 activity in C. elegans; C. elegans VP596 Pgst-4::GFP/RFP ratio, acrylamide-induced, 24 h; inhibition, % at 21.8 µM; actives 0.49% (n = 360,000);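 active = interference check ratio from 0.5 to 1.5 plus GFP to RFP signal ratio inhibition reaching or exceeding a fixed threshold, cut at about 30% in these data, passing the limit was not always enough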
ADAM10 confirm – confirmation of inhibitors of human ADAM10; ADAM10 QFRET peptide cleavage, EDANS fluorescence; shares compounds with ADAM10 inh; inhibition, % at 6.95 µM; actives 1% (n = 2,100);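 active = inhibition above about 20% chosen separately for each screening run, limit read from the data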;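 also: 0% = DMSO wells and 100% = marimastat wells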
ADAM17 ctr – inhibits human ADAM17 in ADAM10 exosite counter-screen. ADAM17 QFRET peptide cleavage, EDANS fluorescence. inhibition, % at 6.95 µM. shares compounds with ADAM10 inh. AID 743214. actives 0.5% (n = 2,100);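 active = mean triplicate inhibition above the solvent-only control wells' mean plus 3 SD, cut at about 12% in these data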;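 also: 0% = DMSO wells and 100% = marimastat wells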
ADAM10 ctr – inhibits human ADAM10 in ADAM17 exosite counter-screen; shares compounds with ADAM17 inh; recombinant ADAM10, EDANS/DABCYL FRET peptide cleavage, 3 h; inhibition, % at 6.95 µM; actives 47% (n = 2,900); AID 743256;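 active = mean inhibition over the triplicate runs exceeds the activity threshold set in the earlier primary screen, cut at about 20% in these data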;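 also: 0% = DMSO wells and 100% = marimastat wells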
ADAM17 confirm – human ADAM17 inhibition, confirmation; actives 65% (n = 2,900); shares compounds with ADAM17 inh; AID 743257; inhibition, % at 6.95 µM; recombinant ADAM17, EDANS/DABCYL QFRET peptide cleavage;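 active = mean inhibition across replicates above the hit cutoff set in the primary screen, cut at about 8.5% in these data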;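 also: 0% = DMSO wells and 100% = marimastat wells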
Numbers without * were called inactive; · = no result shown.

SMILES	NR3A LBD binder	MT1-MMP act inh	MPTP block	ADAM17 inh	ADAM10 inh	SKN-1 inh	ADAM10 confirm	ADAM17 ctr	ADAM10 ctr	ADAM17 confirm
O=C(CSc1nc2ccccc2[nH]1)Nc1ccc(F)c(F)c1	-12	4	32	10*	21*	7	1	0	9	4
Cc1cc(C)cc(NC(=O)C(OC(=O)c2cccs2)c2ccccc2)c1 (configuration not stated)	-7	-2	-10	11*	21*	4	5	2	11	8
O=S(=O)(Nc1cccc2ccccc12)c1cccs1	1	3	-1	-3	2	8	·	·	·	·
COc1cc(/C=N/NC(=O)COc2cccc(F)c2)ccc1OS(=O)(=O)c1ccc(C)cc1	6	6	28	13*	25*	9	8	3	24*	16*
CC1(Cc2ccccc2OC(F)(F)F)C(=O)Nc2ccc(S(=O)(=O)NC3CCCCC3)cc21 (configuration not stated)	·	-17	1	6	10	5	·	·	·	·
CN(C)S(=O)(=O)c1cccc(NC(=O)CSc2nc3ccccc3n2-c2ccccc2)c1	-2	-19	2	10*	20*	2	7	2	24*	13*
O=C(Nc1ccccc1C(F)(F)F)N1CCC(n2c(=O)[nH]c3ccccc32)CC1	1	-4	3	2	4	-7	·	·	·	·
C=CC[C@@H](CC(=O)N(CCO)Cc1ccccc1)C(=O)N[C@@H](COC(=O)[C@@H](CC=C)CC(=O)OC(C)(C)C)Cc1c[nH]c2ccccc12	-2	-9	2	22*	45*	15	7	1	41*	21*
Cc1ccc(C2=NN(C(=O)CCC(=O)O)C(c3ccc4c(c3)OCO4)C2)cc1 (configuration not stated)	-2	2	0	-4	-5	14	·	·	·	·
CC(C)(C)NC(=O)C(c1c[nH]c2ccccc12)N(C(=O)Cn1nnc(-c2ccc(F)cc2)n1)c1cccc(O)c1 (configuration not stated)	10	-4	-2	14*	28*	9	8	3	32*	19*
CC1=C(C(=O)N2CCCCCC2)CC(CC(=O)NCCc2ccccn2)C(=O)N1CCC1=CCCCC1 (configuration not stated)	·	4	1	-4	-2	-9	·	·	·	·
CCc1nc2ccc(C(=O)Nc3cccc(OC)c3)cn2c1N(CC)Cc1cccc(Br)c1	·	-3	-2	11*	22*	9	12	3	27*	12*
C[C@H](NC(=O)c1nc[nH]c1C(=O)N[C@H](C)c1ccccc1)C(=O)OCc1ccccc1	-15	7	-1	5	13	-1	·	·	·	·
CCN(CC(=O)Nc1c(F)cccc1F)C(=O)CCCOc1ccc(OC)cc1	1	4	-1	-4	3	-4	·	·	·	·
Nc1nc2n(n1)C(c1cccc(Br)c1)CC(c1ccccc1)N2 (configuration not stated)	0	2	-1	-45	-178	-4	·	·	·	·
C[C@@H]1CN([C@H](C)CO)C(=O)c2cc(NC(=O)Nc3ccc(F)cc3)ccc2O[C@@H](C)CCCCO[C@H]1CN(C)S(=O)(=O)c1ccc(Cl)cc1	·	1	2	13*	32*	0	9	4	34*	17*
CC(C)(C)OC(=O)NCCCC[C@H](NC(=O)c1nc[nH]c1C(=O)NCC(=O)OCc1ccccc1)C(=O)OC(C)(C)C	-14	-1	1	11*	24*	-3	2	0	25*	18*
COc1ccc(NC(=O)c2ccc3c(=O)n(-c4ccc(OC)cc4OC)c(=S)[nH]c3c2)cc1	-6	4	-6	9.1*	24*	5	4	1	18	4
COc1ccccc1C(CCNS(=O)(=O)c1ccc(C)cc1)c1ccco1 (configuration not stated)	-4	-2	9	9.3*	21*	2	5	2	27*	18*
Cc1cc(C)c(-c2cc(NC(=O)COC(=O)c3ccc(C#N)cc3)n(-c3ccccc3)n2)cc1C	-21	2	5	9.1*	23*	10	15	4	22*	13*
CCCN1C(=O)c2[nH]nc(-c3cc(Cl)c(C)cc3O)c2C1c1ccc(O)c(OC)c1 (configuration not stated)	-9	11	7	12*	21*	9	4	0	34*	19*
CC(C)(C)OC(=O)[C@H](Cc1ccccc1)NC(=O)c1nc[nH]c1C(=O)NCC(=O)OCc1ccccc1	-15	2	0	11*	30*	7	8	3	44*	20*
C/C(=N\Nc1cccc(Cl)c1)c1ccncc1	-14	2	-3	-2	-3	29	·	·	·	·
Nc1cccc(Nc2nc(OC(C(F)(F)F)C(F)(F)F)nc(OC(C(F)(F)F)C(F)(F)F)n2)c1	7	-6	20	27*	58*	5	0	0	60*	30*
CCc1nnc(NC(=O)Nc2ccc(OC)cc2)s1	-3	12	-2	-3	-2	8	·	·	·	·
Cc1[nH]c2ccc(-c3n[nH]c(=S)n3-c3ccccc3)cc2c1C	0	8	2	-1	9	2	·	·	·	·
CCCCCC(=O)N1C[C@H](n2cc(-c3ccc(F)cc3)nn2)[C@@H](O)C[C@@H]1c1ccc(Cl)cc1	·	4	1	13*	31*	6	7	2	26*	13*
OC(c1ccccc1)c1ncc(-c2ccc(C(F)(F)F)cc2)[nH]1 (configuration not stated)	·	4	0	2	5	33	·	·	·	·
O=S(=O)(NCc1csc(-c2cccnc2)n1)c1cccs1	-1	-2	1	-3	-15	1	·	·	·	·
